Data set [1] deals with BV-2. The data set is described as follows: (§1) Antiinflammatory activity in LPS-induced […] BV2 cells assessed as reduction in PGE2 production pretreated for 30 mins followed by LPS stimulation measured for 24 hrs by ELISA. It counts as functional, cell-based. The following applies: Mus musculus. In short, it runs like this: (§2)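 BV2 microglia cultured in 24-well plates and preincubated 30 min with test agent (10−80 μM range), then stimulated 24 h with LPS 1 μg/mL. Supernatant PGE2 quantified by ELISA kit. IC50 from mean of three experiments ± SD.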
(In an ELISA, binding on a coated surface is turned into a signal by an enzyme label.)

The nature of data set [2]: as §1. It is filed as functional, cell-based. The following applies: BV-2. In short, it runs like this:
as §2

Data set [3] can be described thus: Cytotoxicity against […] BV2 cells at 10 to 80 uM by MTT assay. It counts as cell-based. The following applies: bv-2, 80 µM. Put shortly:
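MTT added to BV2 cell suspension (1 × 10^5 cells/mL), incubated 30 min. Formazan dissolved in acidic 2-propanol and read at 540 nm. Compounds tested at 10−80 μM.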
In general terms: Tetrazolium dyes change colour on reduction, which living cells bring about.

The test system of data set [4] is BV-2. The data set is described as follows: Inhibition of LPS-induced iNOS expression in […] BV2 cells pretreated for 30 mins followed by LPS stimulation measured for 24 hrs by Western blot analysis. It counts as functional, cell-based. The following applies: Mus musculus. Put shortly:
(§3)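 BV2 microglia pretreated 30 min with test agent at 20−80 μM, then LPS 1 μg/mL for 24 h. Lysates in 20 mM Tris-HCl pH 7.4 with protease inhibitors, protein by Lowry. SDS-PAGE, nitrocellulose transfer, milk block, ECL detection. Band densitometry normalized to β-actin.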
On the technique in general: In western blotting, separated proteins are transferred to a membrane and probed.

Data set [5] concerns BV-2. The data set is described as follows: (§4) Antiinflammatory activity in LPS-induced […] BV2 cells assessed as reduction in NO production pretreated for 30 mins followed by LPS stimulation measured for 24 hrs by Greiss assay. It is filed as functional, cell-based. The following applies: Mus musculus. Put shortly:
(§5)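 BV2 microglia in DMEM with 10% heat-inactivated FBS, penicillin/streptomycin and 2 mM L-glutamine at 37 °C, 5% CO2. Pretreated 30 min with test agent (10−80 μM range), then LPS 1 μg/mL for 24 h. Nitrite in supernatant measured by Griess reagent, absorbance at 525 nm. IC50 from mean of three experiments ± SD.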

Data set [6] in a line: as §4. It is filed as functional, cell-based. The following applies: BV-2. Put shortly:
as §5

Data set [7] concerns BV-2. As to the kind of experiment: Inhibition of LPS-induced COX2 expression in […] BV2 cells pretreated for 30 mins followed by LPS stimulation measured for 24 hrs by Western blot analysis. It counts as functional, cell-based. The following applies: Mus musculus. In short, it runs like this:
as §3

Data set [8] addresses Transcription factor p65 (Homo sapiens) (UniProt Q04206). As to the kind of experiment: Inhibition of LPS-induced p65 translocation from cytosol to nucleus in […] BV2 cells pretreated for 30 mins followed by LPS stimulation for 30 mins by Western blot analysis. It counts as cell-based. The following applies: BV-2. Put shortly:
(§6)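 BV2 microglia pretreated 30 min with test agent (20, 40, 80 μM), then LPS for 30 min. Cytosolic and nuclear fractions prepared with NE-PER reagents. Western blot for IκB-α, phospho-IκB-α, p65 and p50. Densitometry normalized to β-actin (cytosol) or PCNA (nucleus). Mean of three experiments ± SD.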

Data set [9] has as its target T1, NF-kappa-B inhibitor alpha (Homo sapiens) (UniProt P25963).
T1 sequence (whole entry): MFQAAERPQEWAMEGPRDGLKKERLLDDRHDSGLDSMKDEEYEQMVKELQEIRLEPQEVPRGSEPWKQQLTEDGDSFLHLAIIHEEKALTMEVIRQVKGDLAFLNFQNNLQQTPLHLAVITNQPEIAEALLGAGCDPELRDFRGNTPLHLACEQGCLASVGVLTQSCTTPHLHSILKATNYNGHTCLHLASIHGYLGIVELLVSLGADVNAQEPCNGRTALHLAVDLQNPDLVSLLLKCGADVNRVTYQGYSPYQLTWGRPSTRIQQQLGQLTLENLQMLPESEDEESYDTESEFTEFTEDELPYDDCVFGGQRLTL
The data set is described as follows: Inhibition of IkappaB-alpha degradation in LPS-induced […] BV2 cells pretreated for 30 mins followed by LPS stimulation for 30 mins by Western blot analysis. The following applies: BV-2. It is filed as cell-based. Put shortly:
as §6

Data set [10] deals with T2, Nuclear factor NF-kappa-B p105 subunit (Homo sapiens) (UniProt P19838).
T2 sequence (whole entry): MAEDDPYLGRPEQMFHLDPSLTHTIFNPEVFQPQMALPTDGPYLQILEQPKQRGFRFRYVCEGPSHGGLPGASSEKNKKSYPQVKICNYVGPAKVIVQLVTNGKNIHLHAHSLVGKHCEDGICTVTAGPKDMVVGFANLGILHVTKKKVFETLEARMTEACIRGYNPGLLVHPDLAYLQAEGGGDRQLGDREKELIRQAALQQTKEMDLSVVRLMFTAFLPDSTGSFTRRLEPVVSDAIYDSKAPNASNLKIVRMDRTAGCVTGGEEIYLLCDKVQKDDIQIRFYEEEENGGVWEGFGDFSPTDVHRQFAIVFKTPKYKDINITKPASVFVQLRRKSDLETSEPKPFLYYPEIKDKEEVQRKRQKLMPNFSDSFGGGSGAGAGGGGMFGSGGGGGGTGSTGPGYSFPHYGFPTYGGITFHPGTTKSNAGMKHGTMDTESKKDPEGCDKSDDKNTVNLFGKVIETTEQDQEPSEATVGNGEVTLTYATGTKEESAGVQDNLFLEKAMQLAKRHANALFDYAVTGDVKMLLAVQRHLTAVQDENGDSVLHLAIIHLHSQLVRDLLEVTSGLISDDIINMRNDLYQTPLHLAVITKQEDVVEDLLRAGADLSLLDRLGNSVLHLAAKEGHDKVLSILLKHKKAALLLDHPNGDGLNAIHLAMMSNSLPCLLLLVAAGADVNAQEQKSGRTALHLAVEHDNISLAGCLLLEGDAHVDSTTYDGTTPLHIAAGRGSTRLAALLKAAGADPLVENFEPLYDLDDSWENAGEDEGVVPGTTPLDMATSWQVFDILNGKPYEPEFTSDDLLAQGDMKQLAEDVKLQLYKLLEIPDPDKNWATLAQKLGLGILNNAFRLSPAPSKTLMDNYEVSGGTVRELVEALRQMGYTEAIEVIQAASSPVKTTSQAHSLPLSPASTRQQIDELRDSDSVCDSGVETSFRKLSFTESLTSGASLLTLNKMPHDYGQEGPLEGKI
As to the kind of experiment: Inhibition of LPS-induced p50 translocation from cytosol to nucleus in […] BV2 cells pretreated for 30 mins followed by LPS stimulation for 30 mins by Western blot analysis. It is filed as cell-based. The following applies: BV-2. Put shortly: as §6

In data set [11] the test system is BV-2. As to the kind of experiment: Inhibition of ERK phosphorylation in […] BV2 cells at 20 to 80 uM pretreated for 30 mins followed by LPS stimulation for 30 mins by Western blot analysis. It is filed as cell-based. In short, it runs like this:
(§7)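 BV2 microglia pretreated 30 min with test agent (20−80 μM), then LPS 1 μg/mL for 30 min. Total and phosphorylated ERK, JNK and p38 detected by Western blot (SDS-PAGE, nitrocellulose, ECL).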

Data set [12] is described as follows: Effect on JNK expression in […] BV2 cells at 20 to 80 uM pretreated for 30 mins followed by LPS stimulation for 30 mins by Western blot analysis. It is filed as ADME, cell-based. The following applies: bv-2, 0.5 h. In short, it runs like this:
as §7

Data set [13] can be described thus: Effect on ERK expression in […] BV2 cells at 20 to 80 uM pretreated for 30 mins followed by LPS stimulation for 30 mins by Western blot analysis. It is filed as ADME, cell-based. The following applies: bv-2, 0.5 h. In short, it runs like this:
as §7

For another data set, the system named is JNK (Mus musculus). As to the kind of experiment: Inhibition of JNK phosphorylation in mouse BV2 cells at 20 to 80 uM pretreated for 30 mins followed by LPS stimulation for 30 mins by Western blot analysis. The following applies: BV-2.
The nature of data set [14]: Effect on p38 expression in […] BV2 cells at 20 to 80 uM pretreated for 30 mins followed by LPS stimulation for 30 mins by Western blot analysis. It counts as ADME, cell-based. The following applies: bv-2, 0.5 h. Put shortly: as §7
Data set [15] deals with T1, NF-kappa-B inhibitor alpha (Homo sapiens). The data set is described as follows: Inhibition of IkappaB-alpha phosphorylation in LPS-induced […] BV2 cells pretreated for 30 mins followed by LPS stimulation for 30 mins by Western blot analysis. The following applies: BV-2. It counts as cell-based. Put shortly:
as §6

The next data set concerns p38 MAPK (Mus musculus). The data set is described as follows: Inhibition of p38 phosphorylation in mouse BV2 cells pretreated for 30 mins followed by LPS stimulation for 30 mins by Western blot analysis. The following applies: BV-2.

The values that follow come from ChEMBL document CHEMBL3758144, “Dihydroisocoumarin Derivatives from Marine-Derived Fungal Isolates and Their Anti-inflammatory Effects in Lipopolysaccharide-Induced BV2 Microglia” (J Nat Prod, 2015).

Active and inactive are the calls of the source. No cut-off for these calls is given here.

A word on the IC50: it is the concentration at which inhibition is half-maximal.

Transcription factor p65 (Homo sapiens), sequence (Q04206 whole entry): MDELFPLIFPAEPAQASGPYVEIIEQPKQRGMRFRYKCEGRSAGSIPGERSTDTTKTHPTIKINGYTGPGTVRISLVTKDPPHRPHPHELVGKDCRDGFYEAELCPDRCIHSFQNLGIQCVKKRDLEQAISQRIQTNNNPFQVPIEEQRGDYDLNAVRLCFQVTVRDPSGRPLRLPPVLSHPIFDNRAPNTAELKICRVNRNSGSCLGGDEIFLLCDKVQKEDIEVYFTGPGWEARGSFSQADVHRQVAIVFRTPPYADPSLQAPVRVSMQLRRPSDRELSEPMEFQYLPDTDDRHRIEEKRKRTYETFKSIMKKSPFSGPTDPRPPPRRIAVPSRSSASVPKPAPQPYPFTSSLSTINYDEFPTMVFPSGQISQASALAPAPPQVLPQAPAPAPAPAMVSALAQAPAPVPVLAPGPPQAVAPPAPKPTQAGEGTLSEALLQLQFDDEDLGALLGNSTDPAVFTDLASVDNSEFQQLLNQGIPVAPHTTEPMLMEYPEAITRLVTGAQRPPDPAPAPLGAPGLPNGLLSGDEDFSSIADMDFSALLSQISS

Consider `C[C@@H]1O[C@@H](C[C@H]2Cc3cc(O)cc(O)c3C(=O)O2)CC[C@@H]1O`, for which the Activity result is “Dose-dependent effect” in the data set on BV-2 [1], “Non-toxic” in [3] and “Dose-dependent effect” in the data set on BV-2 [5]. Besides, the values for the IC50 in [2] and in data set [6] were 23 µM and 20 µM, respectively. The inhibition entry in the data set with BV-2 [4] and with BV-2 [7] was “Dose-dependent effect” each time.
For `COc1cc(O)c2c(c1)C[C@H](C[C@H]1CCC[C@H](C)O1)OC2=O`, the Activity result in the data set with BV-2 [1] is “Dose-dependent effect”; in [3] it was “Non-toxic”; in the data set on BV-2 [5] it was “Dose-dependent effect”. Further, the IC50 in data set [2] and in data set [6] was 21 µM throughout. Moreover, the inhibition result in the data set with BV-2 [4] and in the data set on BV-2 [7] was “Dose-dependent effect” throughout.
For the compound `COc1cc(O)cc2c1C(=O)O[C@@H](C[C@H]1CCC[C@H](C)O1)C2`, the Activity result in the data set on BV-2 [1] was “Dose-dependent effect”; in data set [3], “Non-toxic”; with BV-2 [5] it was “Dose-dependent effect”. Besides, the results for the IC50 in data set [2] and in data set [6] were 30 µM and 28 µM, respectively. Also, the inhibition result in the data set with BV-2 [4] and in the data set with BV-2 [7] was “Dose-dependent effect” throughout.
With `C[C@H]1C[C@@H](O)C[C@H](C[C@H]2Cc3cc(O)cc(O)c3C(=O)O2)O1`, the values for the Activity result (in the data set on BV-2 [1]; in data set [3]; with BV-2 [5]) were “Dose-dependent effect”, “Non-toxic” and “Dose-dependent effect”, respectively. The IC50 in data set [2] was 61 µM; in data set [6] it was 65 µM. Moreover, the inhibition entry in the data set on BV-2 [4] and in the data set on BV-2 [7] was “Dose-dependent effect” in each case.
On to `C[C@H]1CCC[C@H](C[C@H]2Cc3cc(O)cc(O)c3C(=O)O2)O1` [CLADOSPORIN], for which the values for the Activity entry (with BV-2 [1]; in data set [3]; in the data set on BV-2 [5]) were “Dose-dependent effect”, “Non-toxic” and “Dose-dependent effect”, respectively. Moreover, the IC50 in data set [2] worked out at 27 µM; in data set [6] it was 24 µM. Further, the inhibition result in the data set with BV-2 [4] and in the data set on BV-2 [7] was “Dose-dependent effect” throughout.
For `C[C@H]1CCC[C@H](C[C@H]2Cc3cc(O)cc(O[C@H]4O[C@H](CO)[C@@H](O)[C@H]4O)c3C(=O)O2)O1`, the Activity result with BV-2 [1] is “Dose-dependent effect”; in data set [3] it was “Non-toxic”; in [12] it was “Non-toxic”; in data set [13] it was “Non-toxic”; with BV-2 [5], “Dose-dependent effect”; in data set [14], “Non-toxic”. Moreover, the Activity result in the data set with p38 MAPK (Mus musculus) is “Dose-dependent effect”. For the same compound, the IC50 is 34 µM in data set [2] and 33 µM in [6]. Also, the inhibition entry (in [8]; in data set [9]; in data set [10]; in the data set with BV-2 [4]; in the data set with BV-2 [7]; in data set [15]) was “Dose-dependent effect” each time. Moreover, the inhibition result in the data set on BV-2 [11] and in the data set with JNK (Mus musculus) was “inactive” each time.
